# Reference: article PMC4872822 (Journal of medicinal chemistry, 2015)
# How the values were obtained:
# h-15-LOX-1 = target: T1, h-15-LOX-1 (Homo sapiens, UniProt P16050); experiment: Human 15-LOX-1 screening UV assay; type: biochemical; details: for h-15-LOX-1 inhibition (result in words): SAR comparison, Figure 3, up to 50 μM
# T1 sequence (P16050 1-662): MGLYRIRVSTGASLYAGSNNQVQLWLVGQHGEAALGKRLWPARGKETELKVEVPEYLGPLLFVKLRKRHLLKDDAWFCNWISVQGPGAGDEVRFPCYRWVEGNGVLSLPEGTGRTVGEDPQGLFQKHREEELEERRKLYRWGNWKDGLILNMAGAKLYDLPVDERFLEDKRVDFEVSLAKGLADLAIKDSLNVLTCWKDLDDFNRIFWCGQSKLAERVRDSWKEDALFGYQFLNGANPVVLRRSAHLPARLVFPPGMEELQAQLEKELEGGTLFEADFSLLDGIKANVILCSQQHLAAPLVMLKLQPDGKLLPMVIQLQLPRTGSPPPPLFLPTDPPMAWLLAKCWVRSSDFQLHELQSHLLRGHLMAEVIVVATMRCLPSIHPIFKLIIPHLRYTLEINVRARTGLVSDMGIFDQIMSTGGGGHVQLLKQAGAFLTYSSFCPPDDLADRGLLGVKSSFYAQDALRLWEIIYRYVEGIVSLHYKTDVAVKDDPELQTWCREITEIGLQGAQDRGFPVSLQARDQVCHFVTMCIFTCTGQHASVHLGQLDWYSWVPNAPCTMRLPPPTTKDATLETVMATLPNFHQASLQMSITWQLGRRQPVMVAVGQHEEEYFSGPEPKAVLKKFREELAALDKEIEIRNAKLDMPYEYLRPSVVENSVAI
# [1] = tested on: precision-cut lung slices (PCLS); details: LDH release, 1-500 nM with 10 μM linoleic acid for 20 h
# [2] = tested on: interleukin expression in precision-cut lung slices (PCLS); experiment: Gene expression by RT-qPCR in LPS/IFNγ-stimulated precision-cut lung slices; type: cell-based, mouse; details: 20 h with 10 μM linoleic acid, LPS/IFNγ last 4 h
# [3] = tested on: interleukin expression in RAW 264.7 cells; experiment: Gene expression by RT-qPCR in LPS/IFNγ-stimulated RAW 264.7 cells; type: cell-based, murine; details: RAW 264.7, 20 h with 10 μM linoleic acid, LPS/IFNγ last 4 h
# Summary of the method: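 Murine macrophages (passage 7–16) in DMEM-GlutaMAX with 10% heat-inactivated FBS, extra 2 mM GlutaMAX and penicillin/streptomycin at 37 °C, 5% CO2, seeded at 20,000 cells/cm2 one day before. Test compound 1–500 nM (final) with 10 μM linoleic acid for 20 h; 10 ng/ml LPS and IFNγ for the last 4 h. Cells were DPBS-washed and total RNA isolated for RT-qPCR. Results are fold change versus the LPS/IFNγ/linoleic acid control.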
# interleukin-12 (IL-12) = details: after stimulation with LPS; cited from earlier work
structure (smiles),measurement,setting,value
"CCOC(=O)c1c(C=O)c2ccc(Cl)cc2n1C [Compound 3, Ethyl 6-chloro-3-formyl-1-methyl-1H-indole-2-carboxylate]",inhibition at 50 µM,h-15-LOX-1; read-out: inhibition of the enzyme activity at 50 μM,< 50%
O=Cc1c(Cl)[nH]c2cc(Cl)ccc12 [Compound 4],h-15-LOX-1 inhibition (result in words),h-15-LOX-1,inactive
O=Cc1c[nH]c2cc(Cl)ccc12 [Compound 5],h-15-LOX-1 inhibition (result in words),h-15-LOX-1,inactive
"O=Cc1c(C(=O)O)[nH]c2cc(Cl)ccc12 [Compound 7, 6-chloro-3-formyl-1H-indole-2-carboxylic acid]",h-15-LOX-1 inhibition (result in words),h-15-LOX-1,inactive
"CC(C)(C)OC(=O)c1cc2ccc(Cl)cc2[nH]1 [Compound 8, tert-butyl 6-chloro-1H-indole-2-carboxylate]",h-15-LOX-1 inhibition (result in words),h-15-LOX-1,inactive
"CCOC(=O)c1[nH]c2cc(Cl)ccc2c1C(=O)C[C@@H](C)CCCC(C)C [Compound 14d, (S)-ethyl 6-chloro-3-(3,7-dimethyloctanoyl)-1H-indole-2-carboxylate]",concentration not affecting PCLS viability,[1],≤ 500 nM
same,IL-1β gene expression,[2],small but significant downregulation
same,IL-6 gene expression,[2],small but significant downregulation
same,IL-10 gene expression,[2],upregulated
same,IL-12 gene expression,[2],remained unchanged
same,IL-1β gene expression,[3],did not change
same,IL-6 gene expression,[3],did not change
same,IL-12 gene expression,[3],did not change
c1ccc2c(c1)SCc1c-2[nH]c2ccccc12 [PD-146176],effect on interleukin-12 (IL-12),interleukin-12 (IL-12),downregulation of interleukin-12 (IL-12)
